The nature of assay [1]: Growth inhibition of LXFL529L cells by sulforhodamine B assay, incubation time 3 days and IC50 was calculated survival of treated cells over control cells X 100[T/C%]. Particulars: Homo sapiens, LXFL 529L, 72 h. The class given is functional. The procedure, abridged:
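LXFL529L cells grown in RPMI 1640 with extra glutamine (300 mg/L), 1% penicillin/streptomycin and 10% newborn calf serum at 37 °C, 5% CO₂, mycoplasma-free. Seeded, grown 24 h, then exposed continuously to drug for 3 d. Sulforhodamine B read-out expressed as % T/C of controls. IC50 from mean ± SEM of two separate assays, each in quadruplicate.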

In assay [2] the target is Phosphodiesterase 4 (Homo sapiens, UniProt P27815+Q08499+Q07343+Q08493). As to the kind of experiment: Inhibition of cAMP hydrolysis by inhibiting phosphodiesterases (PDE4), isolated from tumor tissue of human large cell lung tumor xenograft LXFL-529, grown in nude mice. It counts as protein assay.

These results are taken from ChEMBL document CHEMBL1131190, “Synthesis of 7-benzylamino-6-chloro-2-piperazino-4-pyrrolidinopteridine and novel derivatives free of positional isomers. Potent inhibitors of cAMP-specific phosphodiesterase and of malignant tumor cell growth” (J Med Chem, 1998).

Where only a bound is given, the exact number is not on record here.

For the compound `CN(C)c1nc(N2CCNCC2)nc2nc(NCc3ccccc3)c(Cl)nc12`, the results for the IC50 in assay [1] and in assay [2] were 5.9 µM and 0.3 µM, respectively.

As for `CN(C)c1nc2c(N3CCCC3)nc(Cl)nc2nc1NCc1ccccc1`, the IC50 (commonly the midpoint of a concentration-inhibition curve) in assay [1] is greater than 20 µM; in assay [2] it was 0.65 µM.

As to `CN(C)c1nc(N2CCCC2)c2nc(Cl)c(NCc3ccccc3)nc2n1`, the IC50 was 11.8 µM in assay [1] and 1.8 µM in assay [2].

As to `CC(=O)N1CCN(c2nc(N3CCCC3)c3nc(Cl)c(NCc4ccccc4)nc3n2)CC1`, the IC50 was 13 µM in assay [1] and 5.9 µM in assay [2].

Consider `Clc1nc2c(N3CCCC3)nc(N3CCOCC3)nc2nc1NCc1ccccc1`, for which the results for the IC50 in assay [1] and in assay [2] were greater than 20 µM and 2.5 µM, respectively.

On to `Clc1nc2c(N3CCCC3)nc(N3CCNCC3)nc2nc1N1CCCC1`, for which the IC50 is 3.1 µM in assay [1] and 0.059 µM in assay [2].

For the compound `CN(C)c1nc2nc(N3CCNCC3)nc(N3CCCC3)c2nc1Cl`, the IC50 in assay [1] is 5.8 µM; in assay [2] it was 0.046 µM.

Consider `c1ccc(CNc2cnc3c(N4CCCC4)nc(N4CCNCC4)nc3n2)cc1`, for which the IC50 is 7.3 µM in assay [1] and 0.36 µM in assay [2].

With `Clc1nc2c(NCc3ccccc3)nc(N3CCNCC3)nc2nc1N1CCCC1`, the IC50 in assay [1] is 4 µM; in assay [2], 0.083 µM.

`NCCNc1nc(N2CCCC2)c2nc(Cl)c(NCc3ccccc3)nc2n1`: the IC50 in assay [1] was 3.2 µM; in assay [2] it was 3.7 µM.

Take `Clc1nc2c(N3CCCC3)nc(N3CCNCC3)nc2nc1NCc1ccccc1`: the IC50 in assay [1] is 2.3 µM; in assay [2], 0.016 µM.

Turning to `CN(C)c1nc2nc(N3CCNCC3)nc(N(C)C)c2nc1Cl`, the values for the IC50 in assay [1] and in assay [2] were greater than 20 µM and 1.2 µM, respectively.

`CN1CCN(c2nc(N3CCCC3)c3nc(Cl)c(NCc4ccccc4)nc3n2)CC1`: the IC50 in assay [1] is 6.5 µM; in assay [2], 3.1 µM.

Regarding `O=C1CN(c2nc(N3CCCC3)c3nc(Cl)c(NCc4ccccc4)nc3n2)CCN1`, the IC50 in assay [1] was 9.5 µM; in assay [2], 4.2 µM.

Take `OCCNc1nc(N2CCCC2)c2nc(Cl)c(NCc3ccccc3)nc2n1`: the results for the IC50 in assay [1] and in assay [2] were 15.2 µM and 2.8 µM, respectively.
